Assay results as given in ChEMBL document CHEMBL1926676, “Antimalarial β-carboline and indolactam alkaloids from Marinactinospora thermotolerans, a deep sea isolate” (J Nat Prod, 2011).

Experiments:
Plasmodium falciparum [1] = assay: Antiplasmodial activity against drug-sensitive Plasmodium falciparum 3D7 assessed as parasitaemia after 72 hrs using SYBR Green 1 staining by fluorescence method; format: functional, organism-based; conditions: 3D7, 72 h
How it was run: (§1)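 Blood-stage P. falciparum cultures at 0.2% parasitemia, 2% hematocrit, given serially diluted compound in quadruplicate; 72 h at 37 °C. Lysis buffer with SYBR Green I (0.2 μL/mL) added, 1 h in dark, then relative fluorescence read. IC50 by nonlinear regression of logistic dose-response curves.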

Plasmodium falciparum [2] = assay: Antiplasmodial activity against multidrug-resistant Plasmodium falciparum Dd2 assessed as parasitaemia after 72 hrs using SYBR Green 1 staining by fluorescence method; format: functional, organism-based; conditions: Dd2, 72 h; how it was run: as §1
MCF7 = assay: Cytotoxicity against human MCF7 cells after 48 hrs by MTT assay; format: functional, cell-based; conditions: MCF7, 48 h
How it was run: (§2)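 Cells grown in RPMI-1640 with 10% FBS, 37 °C, 5% CO2. Seeded at 2 × 10^3 cells per well and left 12 h. Compounds added in DMSO at various concentrations for 48 h. MTT (1 mg/mL in PBS) then added for 4 h at 37 °C. Formazan dissolved in DMSO and absorbance read.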

SW1990 = assay: Cytotoxicity against human SW1990 cells after 48 hrs by MTT assay; format: functional, cell-based; conditions: SW1990, 48 h; how it was run: as §2
SMMC-7721 = assay: Cytotoxicity against human SMMC7721 cells after 48 hrs by MTT assay; format: functional, cell-based; conditions: SMMC-7721, 48 h; how it was run: as §2
NCI-H460 = assay: Cytotoxicity against human NCI-H460 cells after 48 hrs by MTT assay; format: functional, cell-based; conditions: NCI-H460, 48 h; how it was run: as §2
A549 = assay: Cytotoxicity against human A549 cells after 48 hrs by MTT assay; format: functional, cell-based; conditions: A549, 48 h; how it was run: as §2
HeLa = assay: Cytotoxicity against human HeLa cells after 48 hrs by MTT assay; format: functional, cell-based; how it was run: as §2
DU-145 = assay: Cytotoxicity against human DU145 cells after 48 hrs by MTT assay; format: functional, cell-based; conditions: DU-145, 48 h; how it was run: as §2
MDA-MB-231 = assay: Cytotoxicity against human MDA-MB-231 cells after 48 hrs by MTT assay; format: functional, cell-based; conditions: MDA-MB-231, 48 h; how it was run: as §2

Structure (SMILES)	IC50 (Plasmodium falciparum [1])	IC50 (Plasmodium falciparum [2])	IC50 (MCF7)	IC50 (SW1990)	IC50 (SMMC-7721)	IC50 (NCI-H460)	IC50 (A549)	IC50 (HeLa)	IC50 (DU-145)	IC50 (MDA-MB-231)
CC(=O)c1nc(C(=O)NCCc2ccc(O)cc2)cc2c1[nH]c1ccccc12	16.6 µM	15.6 µM	> 50 µM	> 50 µM	> 50 µM	> 50 µM	> 50 µM	> 50 µM	> 50 µM	> 50 µM
CC(=O)c1nc(C(=O)NCCc2c[nH]c3ccccc23)cc2c1[nH]c1ccccc12 [MARINACARBOLINE D]	5.39 µM	3.59 µM	> 50 µM	> 50 µM	> 50 µM	> 50 µM	> 50 µM	> 50 µM	> 50 µM	> 50 µM
C=CC(C)(C)c1ccc2c3c(c[nH]c13)C[C@@H](CO)NC(=O)[C@H]([C@@H](C)CC)N2	20.8 µM	18.7 µM	> 50 µM	> 50 µM	> 50 µM	> 50 µM	> 50 µM	> 50 µM	> 50 µM	> 50 µM
C=CC(C)(C)c1ccc2c3c(c[nH]c13)C[C@@H](CO)NC(=O)[C@H]([C@@H](C)CC)N2C [METHYLPENDOLMYCIN]	–	–	> 50 µM	> 50 µM	> 50 µM	> 50 µM	> 50 µM	> 50 µM	> 50 µM	> 50 µM
CC(=O)c1nccc2c1[nH]c1ccccc12	–	–	> 50 µM	> 50 µM	> 50 µM	> 50 µM	> 50 µM	> 50 µM	> 50 µM	> 50 µM
CC(=O)c1nc(C(=O)NCCc2ccccc2)cc2c1[nH]c1ccccc12	3.09 µM	3.38 µM	> 50 µM	> 50 µM	> 50 µM	> 50 µM	> 50 µM	> 50 µM	> 50 µM	> 50 µM
COc1ccc(CCNC(=O)c2cc3c([nH]c4ccccc43)c(C(C)=O)n2)cc1 [MARINACARBOLINE A]	36 µM	1.92 µM	> 50 µM	> 50 µM	> 50 µM	> 50 µM	> 50 µM	> 50 µM	> 50 µM	> 50 µM
C=CC(C)(C)c1ccc2c3c(c[nH]c13)C[C@@H](CO[C@@H]1O[C@@H](CO)[C@H](O)[C@@H](O)[C@@H]1O)NC(=O)[C@H]([C@@H](C)CC)N2C	10.4 µM	5.03 µM	> 50 µM	> 50 µM	> 50 µM	> 50 µM	> 50 µM	> 50 µM	> 50 µM	> 50 µM
C=CC(C)(C)c1ccc2c3c(c[nH]c13)C[C@@H](CO)NC(=O)[C@H](C(C)C)N2C [PENDOLMYCIN]	–	–	> 50 µM	> 50 µM	> 50 µM	> 50 µM	> 50 µM	> 50 µM	> 50 µM	> 50 µM
